Results reported in ChEMBL document CHEMBL3124905, “Isothiocoumarin-3-carboxylic acid derivatives: synthesis, anticancer and antitrypanosomal activity evaluation” (Eur J Med Chem, 2014).

Legend:
Format in all cases: functional
[1] = Growth inhibition of human […] cells after 48 hrs by SRB assay
Procedure, shortened: (§1)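 NCI five-dose assay against the ~60-cell-line panel (nine cancer types). Tenfold dilutions from 10−4 to 10−8 M were used with continuous 48-h exposure and SRB absorbance readout. Percent growth was computed from time-zero, control and treated absorbances. GI50 is the concentration giving 50% lower net protein increase than controls. Values not reached are reported as beyond the tested range.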

[2] = system: SF-268; experiment: Anticancer activity against human SF268 cells assessed as cell growth at 100 uM after 48 hrs by SRB assay; details: SF-268, 48 h, read-out: Activity
Procedure, shortened: (§2)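 NCI one-dose primary screen on a three-line panel (breast MCF7, lung NCI-H460, CNS SF-268). Cells were inoculated and preincubated 24–48 h, then exposed to a single concentration of 10−4 M for 48 h. The endpoint was sulforhodamine B protein staining, and results are expressed as percent growth relative to untreated control cells. Negative values denote cytotoxicity.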

[3] = system: A549; experiment: Growth inhibition of human A549/ATCC cells after 48 hrs by SRB assay; details: A549, 48 h; procedure, shortened: as §1
[4] = Growth inhibition of human RXF393 cells after 48 hrs by SRB assay; details: RXF 393, 48 h; for TGI: read-out: pTGI (converted); procedure, shortened: as §1
[5] = system: NCI-H460; experiment: Anticancer activity against human NCI-H460 cells assessed as cell growth at 100 uM after 48 hrs by SRB assay; details: NCI-H460, 48 h, read-out: Activity; procedure, shortened: as §2
[6] = system: MCF7; experiment: Anticancer activity against human MCF7 cells assessed as cell growth at 100 uM after 48 hrs by SRB assay; details: MCF7, 48 h, read-out: Activity; procedure, shortened: as §2
[7] = system: NCI/ADR-RES; experiment: Growth inhibition of human NCI/ADR-RES cells after 48 hrs by SRB assay; details: for TGI: read-out: pTGI (converted); procedure, shortened: as §1
[8] = system: UACC-62; experiment: Growth inhibition of human UACC62 cells after 48 hrs by SRB assay; details: UACC-62, 48 h
Procedure, shortened: (§3)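 NCI ~60-cell-line five-dose screen. Cells were preincubated 24-48 h, then given compound at 10-fold dilutions from 10^-4 to 10^-8 M with 48 h continuous exposure. SRB protein stain was read by absorbance at time zero, in untreated control and with drug. GI50 was derived from [(Ti-Tz)/(C-Tz)]x100=50, TGI from Ti=Tz, and LC50 from [(Ti-Tz)/Tz]x100=-50.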

[9] = Growth inhibition of human HCC2998 cells after 48 hrs by SRB assay; details: HCC 2998, 48 h; procedure, shortened: as §1
[10] = system: HCT-116; experiment: Growth inhibition of human HCT116 cells after 48 hrs by SRB assay; details: HCT-116, 48 h; procedure, shortened: as §1
[11] = system: ACHN; experiment: Growth inhibition of human ACHN cells after 48 hrs by SRB assay; procedure, shortened: as §1
[12] = system: U-251; experiment: Growth inhibition of human U251 cells after 48 hrs by SRB assay; details: U-251, 48 h; procedure, shortened: as §3
[13] = Growth inhibition of human OVCAR5 cells after 48 hrs by SRB assay; details: OVCAR-5, 48 h; procedure, shortened: as §1
[14] = system: TK-10; experiment: Growth inhibition of human TK10 cells after 48 hrs by SRB assay; details: TK-10, 48 h; procedure, shortened: as §3
[15] = system: OVCAR-8; experiment: Growth inhibition of human OVCAR8 cells after 48 hrs by SRB assay; details: OVCAR-8, 48 h; procedure, shortened: as §1
[16] = system: 786-0; experiment: Growth inhibition of human 786-0 cells after 48 hrs by SRB assay; details: 786-0, 48 h; procedure, shortened: as §1
[17] = system: SF-295; experiment: Growth inhibition of human SF295 cells after 48 hrs by SRB assay; details: SF-295, 48 h; procedure, shortened: as §1
[18] = system: NCI-H522; experiment: Growth inhibition of human NCI-H522 cells after 48 hrs by SRB assay; details: NCI-H522, 48 h; procedure, shortened: as §1
[19] = system: SK-MEL-5; experiment: Growth inhibition of human SK-MEL-5 cells after 48 hrs by SRB assay; details: SK-MEL-5, 48 h; procedure, shortened: as §1
[20] = system: IGROV-1; experiment: Growth inhibition of human IGROV1 cells after 48 hrs by SRB assay; details: IGROV-1, 48 h; procedure, shortened: as §1
[21] = system: BT-549; experiment: Growth inhibition of human BT549 cells after 48 hrs by SRB assay; details: BT-549, 48 h; procedure, shortened: as §1
[22] = Growth inhibition of human EKVX cells after 48 hrs by SRB assay; procedure, shortened: as §1
[23] = Growth inhibition of human UACC257 cells after 48 hrs by SRB assay; details: UACC-257, 48 h; procedure, shortened: as §3

COc1ccc2cc(C(=O)Nc3ccc(F)cc3)sc(=O)c2c1OC
GI50 [1]: 6.76 µM | TGI ([1]; read-out: pTGI (converted)): 22.9 µM | growth at 100 µM [2]: 60% | GI50 [3]: 18.6 µM | TGI ([3]; read-out: pTGI): > 100 µM | GI50 [4]: 10.7 µM | TGI [4]: 33.9 µM | growth at 100 µM [5]: 11% | growth at 100 µM [6]: 55% | GI50 [7]: 12.6 µM | TGI [7]: > 100 µM | GI50 [8]: 19.5 µM | TGI ([8]; read-out: pTGI (converted)): 52.5 µM | GI50 [9]: 14.1 µM | TGI ([9]; read-out: pTGI (converted)): 49 µM | GI50 [10]: 14.1 µM | TGI ([10]; read-out: pTGI (converted)): 40.7 µM | GI50 [11]: 7.08 µM | TGI ([11]; read-out: pTGI (converted)): 26.9 µM | GI50 [12]: 5.5 µM | TGI ([12]; read-out: pTGI (converted)): 20.4 µM | GI50 [13]: 18.6 µM | TGI ([13]; read-out: pTGI (converted)): 61.7 µM | GI50 [14]: 15.1 µM | TGI ([14]; read-out: pTGI (converted)): 33.1 µM | GI50 [15]: 12.3 µM | TGI ([15]; read-out: pTGI (converted)): 67.6 µM | GI50 [16]: 11.5 µM | TGI ([16]; read-out: pTGI (converted)): 41.7 µM | GI50 [17]: 18.2 µM | TGI ([17]; read-out: pTGI (converted)): 51.3 µM | GI50 [18]: 18.2 µM | TGI ([18]; read-out: pTGI (converted)): 70.8 µM

CC(C)OC(=O)c1cc2ccccc2c(=O)s1
GI50 [19]: 24.5 µM | TGI ([19]; read-out: pTGI (converted)): 49 µM | growth at 100 µM [2]: 69% | GI50 [4]: 15.1 µM | TGI [4]: 67.6 µM | growth at 100 µM [5]: 13% | growth at 100 µM [6]: 87% | GI50 [20]: 20.9 µM | TGI ([20]; read-out: pTGI): > 100 µM | GI50 [7]: 26.9 µM | TGI [7]: 69.2 µM | GI50 [21]: 24.5 µM | TGI ([21]; read-out: pTGI (converted)): 63.1 µM | GI50 [22]: 19.1 µM | TGI ([22]; read-out: pTGI (converted)): 52.5 µM | GI50 [23]: 19.5 µM | TGI ([23]; read-out: pTGI (converted)): 66.1 µM
